Data set [1] is described as follows: Effect of H2O on the rate of disappearance of the 390-400 nm band. Format: physicochemical. Conditions: CH3CN cosolvent.
For data set [2] the following is noted: wholly aqueous solution; cited from earlier work.
For data set [3] the following is noted: cited from earlier work.
Data set [4] in a line: Picosecond pump-probe transient absorption, singlet and triplet lifetimes. The format is physicochemical. Particulars: for kpF rate constant for the photo-Favorskii process: calculated as φdis/3τ. An outline of the steps:
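Transient absorption used the femtosecond pump–supercontinuum probe method. Pump pulses were 266 nm, 1 μJ, <100 fs. The supercontinuum probe spanned 270–690 nm, with both beams focused to 0.2 mm on sample flowing through a 0.4 mm cell. Detection was by photodiode array. Spectra were corrected for chirp and solvent contribution. kpF was taken as φdis/3τ.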

The nature of data set [5]: Quantitative photolysis, quantum yields for disappearance. Format: physicochemical. Particulars: for φdis (1-octanol): solvent 1-octanol. The method, boiled down: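 Test compound (1–9 mM) with caffeine or 4-acetamidophenol internal standard was dissolved in water, buffer, salt solution or solvent in quartz tubes. Samples were irradiated in a Rayonet reactor with two 3000 Å lamps, or at 350 nm for the TRIS pH 9.0/LiClO4 case. Aliquots taken every 30 s up to 5 min (<20% conversion) went to LC/UV or LC/MS/MS. Photon flux came from ferrioxalate actinometry. At least three independent runs were done.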

Data set [6] can be described thus: Nanosecond flash photolysis, decay of the 340-nm transient. Format: physicochemical. Particulars: water containing ca. 10 % ACN.
Data set [7] is described as follows: Stern-Volmer quenching with potassium sorbate. Format: physicochemical. Particulars: H2O. An outline of the steps:
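pHP-GABA solutions (0.001–0.01 M) were diluted with potassium sorbate (0–0.1 M) in water. They were photolyzed under the quantum-yield conditions, and GABA-release quantum efficiencies were measured. KSV was the slope of φ0/φ versus [Q]. Triplet lifetime was derived assuming kq equals the diffusion rate, 7.2 × 10^9 […].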

Here are results for three compounds from article PMC3422889 (The Journal of organic chemistry, 2009).

Like-named read-outs stand apart in the source and are kept apart here.

`CCOP(=O)(OCC)OCC(=O)c1ccc(O)cc1` [pHP diethyl phosphate]: the 3kdis in data set [1] (74.53 mol % H2O) was 3.30 × 10^9 S^−1; in data set [1] (95.14 mol % H2O), 9.95 × 10^9 S^−1; in data set [1] (100.00 mol % H2O), 1.6 × 10^10 S^−1; in data set [3] (0.00 mol % H2O, CH3CN, ref B. Hellrung, J. Wirz unpublished) it was 2.62 × 10^5 S^−1; in data set [3] (5.04 mol % H2O, CH3CN cosolvent, ref B. Hellrung, J. Wirz unpublished), 2.72 × 10^6 S^−1; in data set [3] (7.51 mol % H2O, CH3CN cosolvent, ref B. Hellrung, J. Wirz unpublished) it was 6.56 × 10^6 S^−1. Besides, the 3kdis in data set [3] (10.00 mol % H2O, CH3CN cosolvent, ref B. Hellrung, J. Wirz unpublished) was 1.15 × 10^7 S^−1; in data set [3] (15.03 mol % H2O, CH3CN cosolvent, ref B. Hellrung, J. Wirz unpublished), 3.84 × 10^7 S^−1; in data set [3] (24.54 mol % H2O, CH3CN cosolvent, ref Phillips 14), 1.11 × 10^8 S^−1; in data set [3] (34.05 mol % H2O, CH3CN cosolvent, ref Phillips 14), 4.17 × 10^8 S^−1; in data set [3] (49.38 mol % H2O, CH3CN cosolvent, ref Phillips 14) it was 7.81 × 10^8 S^−1; in data set [3] (55.64 mol % H2O, CH3CN cosolvent, ref Phillips 14), 1.25 × 10^9 S^−1. For the same compound, the 3kdis in data set [3] (66.11 mol % H2O, CH3CN cosolvent, ref Phillips 14) is listed as 1.89 × 10^9 S^−1; in data set [3] (89.77 mol % H2O, CH3CN cosolvent, ref Phillips 14) it was 3.45 × 10^9 S^−1. For the same compound, in data set [2], the 3τ triplet lifetime is 60 ps.
`NCCCC(=O)OCC(=O)c1ccc(O)c(OC(F)(F)F)c1` [compound 2, CF3O-pHP GABA] yielded a 3τ triplet lifetime in data set [4] (10% CH3CN/H2O, pump-probe) of 0.71 ns. Besides, in data set [4] (H2O), the 3τ triplet lifetime was found to be 0.46 ns and the “kpF rate constant for the photo-Favorskii process” value is 1.98 10^8 s^−1. In addition, in data set [5] (10% (v:v) H2O:CH3CN), the “quantum yield in 10% H2O:CH3CN” value was determined as 0.12. Also, the “quantum yield in dry CH3CN” value in data set [5] (dry CH3CN) was determined as 0.03. Also, in data set [5], the “φdis (1-octanol)” value worked out at 0.14. Further, the “release of the amino acid upon irradiation” value in data set [5] (λ > 300 nm, aqueous media, ambient conditions) is given as “quantitatively released”. For the same compound, in data set [6], the “kdec decay rate constant of the 340-nm transient” value was roughly 6.5e+06 s⁻¹. For the same compound, the “KSV Stern-Volmer constant” value in data set [7] stood at 20 M⁻¹.
On to `NCCCC(=O)OCC(=O)c1ccc(O)cc1` [compound 1, pHP GABA], for which, in data set [4] (H2O), the 1τ singlet lifetime was determined as 2.3 ps, the 3τ triplet lifetime is 0.34 ns and the “kpF rate constant for the photo-Favorskii process” value is recorded as 6.00 10^8 s^−1. The “φdis (1-octanol)” value in data set [5] turned out to be 0.12.
